Assays:
LIM domain kinase 1 = LIM domain kinase 1 (Homo sapiens, UniProt P53667); experiment: Inhibition of LIMK1 (unknown origin) using 1 uM cofilin as substrate
Outline: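 IC50 was determined in 10-dose mode using a 3-fold serial dilution series. Reactions contained ATP, cofilin as substrate, and Limk1 enzyme at 50 nM.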

[1] = target: Rho-associated protein kinase 2 (Homo sapiens, UniProt O75116); experiment: Inhibition of ROCK2 (unknown origin) after 4 hrs using 1 uM STK2 as substrate
Outline: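 HTRF kinase assay using STK2 substrate plus ATP in STK-buffer, with test compound pin-dispensed. Reaction ran 4 h at rt and was stopped with antibody and 62.5 nM streptavidin-XL in detection buffer. After a further 1 h at rt, plates were read in HTRF mode.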

Chain of Rho-associated protein kinase 2 (O75116 whole entry): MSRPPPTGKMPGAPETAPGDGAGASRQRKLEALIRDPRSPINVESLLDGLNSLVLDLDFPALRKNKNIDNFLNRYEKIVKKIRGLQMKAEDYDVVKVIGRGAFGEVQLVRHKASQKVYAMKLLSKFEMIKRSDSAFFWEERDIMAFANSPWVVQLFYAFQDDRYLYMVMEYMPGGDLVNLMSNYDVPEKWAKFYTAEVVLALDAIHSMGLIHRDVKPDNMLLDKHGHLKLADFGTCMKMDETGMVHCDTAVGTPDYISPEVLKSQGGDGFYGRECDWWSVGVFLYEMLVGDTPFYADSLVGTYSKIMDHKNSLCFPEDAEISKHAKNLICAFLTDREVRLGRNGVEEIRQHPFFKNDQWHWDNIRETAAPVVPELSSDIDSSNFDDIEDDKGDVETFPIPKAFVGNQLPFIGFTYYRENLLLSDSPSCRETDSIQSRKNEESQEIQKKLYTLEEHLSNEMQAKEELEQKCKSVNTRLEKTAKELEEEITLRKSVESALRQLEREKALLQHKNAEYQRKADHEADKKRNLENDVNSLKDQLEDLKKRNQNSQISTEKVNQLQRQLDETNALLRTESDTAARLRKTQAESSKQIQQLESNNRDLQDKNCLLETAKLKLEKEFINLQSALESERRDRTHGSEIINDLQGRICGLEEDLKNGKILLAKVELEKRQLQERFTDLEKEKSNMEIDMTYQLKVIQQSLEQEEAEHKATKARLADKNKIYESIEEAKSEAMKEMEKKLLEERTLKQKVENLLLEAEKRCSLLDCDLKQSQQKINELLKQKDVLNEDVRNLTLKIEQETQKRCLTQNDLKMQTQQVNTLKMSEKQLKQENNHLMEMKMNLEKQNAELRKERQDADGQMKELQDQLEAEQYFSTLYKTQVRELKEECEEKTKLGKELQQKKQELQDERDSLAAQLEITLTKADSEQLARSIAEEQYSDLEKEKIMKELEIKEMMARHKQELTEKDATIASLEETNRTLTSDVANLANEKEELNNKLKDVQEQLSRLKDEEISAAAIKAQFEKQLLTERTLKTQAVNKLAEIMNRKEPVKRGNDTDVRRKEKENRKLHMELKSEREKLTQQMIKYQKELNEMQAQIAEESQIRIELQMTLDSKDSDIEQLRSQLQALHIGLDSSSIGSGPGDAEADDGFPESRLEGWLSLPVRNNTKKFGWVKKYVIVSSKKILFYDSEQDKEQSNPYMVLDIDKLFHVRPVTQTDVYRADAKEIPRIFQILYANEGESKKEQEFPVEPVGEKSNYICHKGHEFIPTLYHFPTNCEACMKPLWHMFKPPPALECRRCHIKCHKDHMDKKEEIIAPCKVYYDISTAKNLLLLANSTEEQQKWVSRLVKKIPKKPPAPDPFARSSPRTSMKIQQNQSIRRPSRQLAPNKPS
Chain of LIM domain kinase 1 (P53667 whole entry, the tested form may be a part): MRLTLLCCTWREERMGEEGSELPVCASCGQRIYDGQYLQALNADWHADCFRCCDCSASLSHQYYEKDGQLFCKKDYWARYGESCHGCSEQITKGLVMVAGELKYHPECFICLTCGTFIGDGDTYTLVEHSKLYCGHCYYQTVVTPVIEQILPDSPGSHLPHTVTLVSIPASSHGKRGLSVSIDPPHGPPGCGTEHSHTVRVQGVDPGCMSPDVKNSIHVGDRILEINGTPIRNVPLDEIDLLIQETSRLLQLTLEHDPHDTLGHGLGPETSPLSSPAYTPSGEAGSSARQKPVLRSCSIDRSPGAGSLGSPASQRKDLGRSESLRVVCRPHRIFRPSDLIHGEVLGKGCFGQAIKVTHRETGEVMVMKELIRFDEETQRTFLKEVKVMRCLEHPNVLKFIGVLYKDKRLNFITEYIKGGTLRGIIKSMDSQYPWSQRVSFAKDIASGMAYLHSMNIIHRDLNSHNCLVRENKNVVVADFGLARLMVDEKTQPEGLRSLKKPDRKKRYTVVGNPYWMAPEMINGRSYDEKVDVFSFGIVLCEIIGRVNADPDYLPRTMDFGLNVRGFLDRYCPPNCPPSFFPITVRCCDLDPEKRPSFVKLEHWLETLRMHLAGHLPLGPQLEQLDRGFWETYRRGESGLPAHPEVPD

Row | SMILES | IC50 (LIM domain kinase 1) [nM] | IC50 [1] [nM]
1 | Cc1cc(NC(=O)Nc2ccc(-c3ncnc4[nH]cc(C)c34)cc2F)ccn1 | 19 | 2010
2 | Cc1c[nH]c2ncnc(-c3ccc(NC(=O)Nc4cncnc4)c(F)c3)c12 | 55 | 1020
3 | Cc1c[nH]c2ncnc(-c3ccc(NC(=O)N(CCO)c4ccccc4)c(F)c3)c12 | 85 | 4510

Other lines, results leading:

Row | IC50 (LIM domain kinase 1) [nM] | IC50 [1] [nM] | SMILES
4 | 11 | 2110 | Cc1ccc(NC(=O)Nc2ccc(-c3ncnc4[nH]cc(C)c34)cc2F)cn1
5 | 10 | > 20000 | COc1ccc(NC(=O)Nc2ccc(-c3ncnc4[nH]cc(C)c34)cc2F)cc1

— ChEMBL document CHEMBL3627719, “Discovery of bis-aryl urea derivatives as potent and selective Limk inhibitors: Exploring Limk1 activity and Limk1/ROCK2 selectivity through a combined computational study” (Bioorg Med Chem, 2015)
